Measurements collected from several papers.
Protocols differ between the studies behind these lines.
Read-out: cell growth or viability

Compound	cell line	assay	conditions	IC50
Cc1cc2c(C(N)=O)cncc2n1-c1nc2c(c(NCc3ccccc3)n1)CCCN2	RPMI-8226	ATP luminescence	72 h	2900 nM
COc1ccc2c(c1)OC1=C(C(=O)CC(C)(C)C1)C2c1c(C(=O)O)[nH]c2ccccc12 (centres unmarked)	3T3-L1	MTT	72 h	24.5 µg/mL
O=C(O)c1ccc(NCc2cccc([N+](=O)[O-])c2)cc1	NCI-H69	resazurin	72 h	> 100000 nM
COc1cccc2c1C(=O)c1c(O)c3c(c(O)c1C2=O)C[C@@](O)(C(=O)CO)C[C@@H]3O[C@H]1C[C@H](N)[C@H](O)[C@H](C)O1	ACHN	MTT	24 h	36100 nM
CC(C)(C)c1cnc(CSc2cnc(NC(=O)C3CCN(C(=O)CCCCCCCN4Cc5cc6c(cc5C4)C(=O)N(C4CCC(=O)NC4=O)C6=O)CC3)s2)o1 (centres unmarked)	TC-71	MTT	72 h	8.52 nM
O=C(O)c1ccc(NCc2ccc(Cl)cc2)cc1	NCI-H69	resazurin	72 h	> 100000 nM
Cc1cc2c(C(=O)O)cccc2n1-c1nc2c(c(NCc3ccccc3)n1)CCCN2	RPMI-8226	ATP luminescence	72 h	800 nM
O=C(O)c1ccc(NCc2cccc(O)c2)cc1	NCI-H69	resazurin	72 h	> 100000 nM
CC(C)(C)c1cnc(CSc2cnc(NC(=O)C3CCN(C(=O)CCOCCCN4Cc5cc6c(cc5C4)C(=O)N(C4CCC(=O)NC4=O)C6=O)CC3)s2)o1 (centres unmarked)	TC-71	MTT	72 h	16.9 nM
Cc1cc2c(C(N)=O)cccc2n1-c1nc2c(c(NCc3cccc(O)c3)n1)CCCN2	RPMI-8226	ATP luminescence	72 h	300 nM
COc1ccc(CNc2ccc(C(=O)O)cc2)cc1	NCI-H69	resazurin	72 h	> 100000 nM
Cc1cc2c(C(N)=O)cccc2n1-c1nc2c(c(NCc3cccnc3)n1)CCCN2	RPMI-8226	ATP luminescence	72 h	2000 nM
CC(C)(C)c1cnc(CSc2cnc(NC(=O)C3CCN(C(=O)CCCCCCCCCCN4Cc5cc6c(cc5C4)C(=O)N(C4CCC(=O)NC4=O)C6=O)CC3)s2)o1 (centres unmarked)	TC-71	MTT	72 h	71.8 nM
Cc1cc2c(C(N)=O)cccc2n1-c1nc2c(c(NCc3ccccn3)n1)CCCN2	RPMI-8226	ATP luminescence	72 h	1400 nM
CC(C)(C)c1cnc(CSc2cnc(NC(=O)C3CCN(C(=O)CCCCCCCCCN4Cc5cc6c(cc5C4)C(=O)N(C4CCC(=O)NC4=O)C6=O)CC3)s2)o1 (centres unmarked)	TC-71	MTT	72 h	71.7 nM
CSc1ccc(CNc2ccc(C(=O)O)cc2)cc1	NCI-H69	resazurin	72 h	> 100000 nM
CC(C)(C)c1cnc(CSc2cnc(NC(=O)C3CCN(C(=O)CCOCCN4Cc5cc6c(cc5C4)C(=O)N(C4CCC(=O)NC4=O)C6=O)CC3)s2)o1 (centres unmarked)	TC-71	MTT	72 h	8.93 nM
Cc1cc2c(C(N)=O)cccc2n1-c1nc2c(c(OCc3ccccc3)n1)CCCN2	RPMI-8226	ATP luminescence	72 h	4500 nM
COc1cc(CNc2ccc(C(=O)O)cc2)ccc1O	NCI-H69	resazurin	72 h	> 100000 nM
CN1C(=O)CCC(N2C(=O)c3cc4c(cc3C2=O)CN(CCCCCCCC(=O)N2CCC(C(=O)Nc3ncc(SCc5ncc(C(C)(C)C)o5)s3)CC2)C4)C1=O (centres unmarked)	TC-71	MTT	72 h	> 1000 nM
